From ChEMBL document CHEMBL1152541, “Staurosporine tethered peptide ligands that target cAMP-dependent protein kinase (PKA): optimization and selectivity profiling” (Bioorg Med Chem, 2009) come the findings set out here.

*1 amine or outer side, *2 acyl side, *3 side chain or, on linkers, in order; H or OH if unused. Where a SMILES comes first, the peptide text is derived from it. Bridges are numbered along the chain shown (N, C = ends). [ ]: non-standard residue; d: D form. The star is where a group is joined. Staurosporine = CO[C@@H]1[C@H](N(C)*)C[C@H]2O[C@]1(C)n1c3ccccc3c3c4c(c5c6ccccc6n2c5c31)C(=O)NC4; Suc = O=C(CCC(=O)[*:2])[*:1]; Dap = NC[C@H](N)C(=O)O; βAla = NCCC(=O)O

Assay [1] relates to Epidermal growth factor receptor (Homo sapiens), P00533 [L858R]. Kind of assay: Binding affinity to human EGFR L858R mutant at 500 nM by cell-based competition binding assay relative to control in presence of DTT. In outline: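 Commercial (Ambit) competitive kinase-binding panel of 90 kinases measured the binding profile. Run under reducing conditions of 7.5 mM DTT. Binding is expressed relative to control.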

Assay [2] has as its target Serine/threonine-protein kinase pim-2 (Homo sapiens) (UniProt Q9P1W9). Kind of assay: Binding affinity to human PIM2 at 500 nM by cell-based competition binding assay relative to control in presence of DTT.
Assay [3] addresses T1, Tyrosine-protein kinase ZAP-70 (Homo sapiens) (UniProt P43403).
T1 sequence (whole entry): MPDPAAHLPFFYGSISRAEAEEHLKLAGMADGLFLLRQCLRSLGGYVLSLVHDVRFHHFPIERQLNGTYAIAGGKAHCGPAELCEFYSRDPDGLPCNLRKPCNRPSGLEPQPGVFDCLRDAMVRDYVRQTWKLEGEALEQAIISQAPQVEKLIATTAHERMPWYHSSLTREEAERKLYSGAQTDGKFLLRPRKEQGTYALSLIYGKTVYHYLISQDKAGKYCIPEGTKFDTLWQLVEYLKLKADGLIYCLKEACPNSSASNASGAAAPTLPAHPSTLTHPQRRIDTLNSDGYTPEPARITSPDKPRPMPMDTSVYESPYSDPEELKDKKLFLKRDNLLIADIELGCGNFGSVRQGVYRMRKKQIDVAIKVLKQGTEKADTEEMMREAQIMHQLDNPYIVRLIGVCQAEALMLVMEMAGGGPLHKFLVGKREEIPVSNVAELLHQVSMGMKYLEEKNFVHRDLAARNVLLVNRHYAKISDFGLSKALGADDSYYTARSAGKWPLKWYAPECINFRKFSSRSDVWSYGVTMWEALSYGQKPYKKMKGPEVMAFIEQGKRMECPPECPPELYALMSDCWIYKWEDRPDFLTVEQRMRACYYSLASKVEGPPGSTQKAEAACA
Kind of assay: Binding affinity to human ZAP70 at 500 nM by cell-based competition binding assay relative to control in presence of DTT.

The target in assay [4] is Mast/stem cell growth factor receptor Kit (Homo sapiens) (UniProt P10721). Kind of assay: Binding affinity to human KIT at 500 nM by cell-based competition binding assay relative to control in presence of DTT. In outline:
(§1)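 Competition binding screen (Ambit) across a panel of 90 kinases, scoring test ligand displacement of each kinase's binding relative to control. The screen ran under reducing conditions with 7.5 mM DTT.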

Assay [5] addresses Vascular endothelial growth factor receptor 2 (Homo sapiens) (UniProt P35968). Kind of assay: Binding affinity to human VEGFR2 at 200 nM by cell-based competition binding assay relative to control in presence of DTT.
Assay [6] deals with Phosphatidylinositol 4-phosphate 3-kinase C2 domain-containing subunit beta (Homo sapiens) (UniProt O00750). Kind of assay: Binding affinity to human PIK3C2beta at 200 nM by cell-based competition binding assay relative to control in presence of DTT.
Assay [7] deals with RAC-alpha serine/threonine-protein kinase (Homo sapiens) (UniProt P31749). Kind of assay: Binding affinity to human AKT1 at 200 nM by cell-based competition binding assay relative to control in presence of DTT. In outline: (§2)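 Kinase binding profiling ran on a commercial (Ambit) competitive binding screen against a panel of 90 kinases. The screen used reducing conditions with 7.5 mM DTT. To withstand the DTT, the bivalent ligand was tested as its amide isostere, with the disulfide replaced. A staurosporine derivative carrying a 3 β-alanine linker was run as the reference compound.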

The target in assay [8] is T1, Tyrosine-protein kinase ZAP-70 (Homo sapiens). Kind of assay: Binding affinity to human ZAP70 at 200 nM by cell-based competition binding assay relative to control in presence of DTT.
Assay [9] has as its target MAP kinase-interacting serine/threonine-protein kinase 1 (Homo sapiens) (UniProt Q9BUB5). Kind of assay: Binding affinity to human MKNK1 at 50 nM by cell-based competition binding assay relative to control in presence of DTT.
The target of assay [10] is Platelet-derived growth factor receptor beta (Homo sapiens) (UniProt P09619). Kind of assay: Binding affinity to human PDGFRbeta at 50 nM by cell-based competition binding assay relative to control in presence of DTT.
Assay [11] has as its system Tyrosine-protein kinase ABL1 (Homo sapiens), P00519 [E255K]. Kind of assay: Binding affinity to human ABL1 E255K mutant at 50 nM by cell-based competition binding assay relative to control in presence of DTT. In outline:
as §2

The target in assay [12] is T2, Serine/threonine-protein kinase PLK4 (Homo sapiens) (UniProt O00444).
T2 sequence (whole entry): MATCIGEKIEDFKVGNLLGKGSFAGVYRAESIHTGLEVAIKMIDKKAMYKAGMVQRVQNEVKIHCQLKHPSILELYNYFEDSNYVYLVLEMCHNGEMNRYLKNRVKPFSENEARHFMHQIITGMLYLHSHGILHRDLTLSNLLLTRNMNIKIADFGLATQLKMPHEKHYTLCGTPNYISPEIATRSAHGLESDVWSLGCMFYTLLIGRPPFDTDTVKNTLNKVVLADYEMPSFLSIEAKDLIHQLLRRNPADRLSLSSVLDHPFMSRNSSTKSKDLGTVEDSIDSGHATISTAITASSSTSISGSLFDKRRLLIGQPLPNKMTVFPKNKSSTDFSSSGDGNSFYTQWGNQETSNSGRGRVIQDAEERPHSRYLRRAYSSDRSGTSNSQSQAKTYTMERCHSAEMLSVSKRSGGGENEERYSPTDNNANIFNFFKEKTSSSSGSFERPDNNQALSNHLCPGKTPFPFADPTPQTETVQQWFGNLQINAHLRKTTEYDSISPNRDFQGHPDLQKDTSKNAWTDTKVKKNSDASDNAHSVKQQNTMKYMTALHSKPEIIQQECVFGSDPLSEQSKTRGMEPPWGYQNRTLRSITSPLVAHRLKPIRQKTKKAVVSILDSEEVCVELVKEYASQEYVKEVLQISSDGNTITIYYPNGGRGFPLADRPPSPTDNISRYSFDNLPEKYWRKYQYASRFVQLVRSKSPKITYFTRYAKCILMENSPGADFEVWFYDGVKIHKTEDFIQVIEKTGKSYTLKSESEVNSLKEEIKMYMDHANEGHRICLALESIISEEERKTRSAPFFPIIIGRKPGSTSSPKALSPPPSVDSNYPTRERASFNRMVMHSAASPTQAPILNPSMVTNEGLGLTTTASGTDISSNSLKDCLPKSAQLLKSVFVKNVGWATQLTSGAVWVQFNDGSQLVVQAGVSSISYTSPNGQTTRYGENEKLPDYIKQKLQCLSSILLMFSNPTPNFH
Kind of assay: Binding affinity to human PLK4 at 50 nM by cell-based competition binding assay relative to control in presence of DTT.

Assay [13] deals with Ribosomal protein S6 kinase alpha-3 (Homo sapiens) (UniProt P51812). Kind of assay: Binding affinity to human RPS6KA3 kinase domain 1 at 50 nM by cell-based competition binding assay relative to control in presence of DTT.
The target of assay [14] is Mitogen-activated protein kinase 10 (Homo sapiens) (UniProt P53779). Kind of assay: Binding affinity to human JNK3 at 50 nM by cell-based competition binding assay relative to control in presence of DTT. The procedure, abridged:
as §1

Sequence of Ribosomal protein S6 kinase alpha-3 (Homo sapiens) (P51812 whole entry, the tested form may be a part): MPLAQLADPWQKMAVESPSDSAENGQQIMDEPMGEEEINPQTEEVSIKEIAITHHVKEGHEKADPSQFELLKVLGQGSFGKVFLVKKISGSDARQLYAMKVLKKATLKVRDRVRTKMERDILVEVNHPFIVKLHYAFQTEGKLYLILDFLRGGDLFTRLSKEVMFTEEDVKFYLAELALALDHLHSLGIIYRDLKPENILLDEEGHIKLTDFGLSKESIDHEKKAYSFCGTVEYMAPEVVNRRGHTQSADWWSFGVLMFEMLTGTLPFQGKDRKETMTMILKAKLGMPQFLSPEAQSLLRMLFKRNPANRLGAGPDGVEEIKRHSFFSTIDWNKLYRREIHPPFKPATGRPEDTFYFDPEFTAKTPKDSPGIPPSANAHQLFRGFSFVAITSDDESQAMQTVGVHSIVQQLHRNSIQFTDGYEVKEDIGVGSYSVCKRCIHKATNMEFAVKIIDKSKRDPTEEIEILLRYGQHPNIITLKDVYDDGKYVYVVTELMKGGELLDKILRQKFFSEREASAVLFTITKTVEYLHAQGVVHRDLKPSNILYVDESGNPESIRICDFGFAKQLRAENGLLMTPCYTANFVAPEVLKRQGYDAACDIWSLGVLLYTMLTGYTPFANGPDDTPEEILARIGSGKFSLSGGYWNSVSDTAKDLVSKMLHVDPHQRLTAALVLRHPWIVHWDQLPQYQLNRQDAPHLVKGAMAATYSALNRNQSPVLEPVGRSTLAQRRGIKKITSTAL
Sequence of Tyrosine-protein kinase ABL1 (Homo sapiens), P00519 [E255K] (P00519 whole entry E255K): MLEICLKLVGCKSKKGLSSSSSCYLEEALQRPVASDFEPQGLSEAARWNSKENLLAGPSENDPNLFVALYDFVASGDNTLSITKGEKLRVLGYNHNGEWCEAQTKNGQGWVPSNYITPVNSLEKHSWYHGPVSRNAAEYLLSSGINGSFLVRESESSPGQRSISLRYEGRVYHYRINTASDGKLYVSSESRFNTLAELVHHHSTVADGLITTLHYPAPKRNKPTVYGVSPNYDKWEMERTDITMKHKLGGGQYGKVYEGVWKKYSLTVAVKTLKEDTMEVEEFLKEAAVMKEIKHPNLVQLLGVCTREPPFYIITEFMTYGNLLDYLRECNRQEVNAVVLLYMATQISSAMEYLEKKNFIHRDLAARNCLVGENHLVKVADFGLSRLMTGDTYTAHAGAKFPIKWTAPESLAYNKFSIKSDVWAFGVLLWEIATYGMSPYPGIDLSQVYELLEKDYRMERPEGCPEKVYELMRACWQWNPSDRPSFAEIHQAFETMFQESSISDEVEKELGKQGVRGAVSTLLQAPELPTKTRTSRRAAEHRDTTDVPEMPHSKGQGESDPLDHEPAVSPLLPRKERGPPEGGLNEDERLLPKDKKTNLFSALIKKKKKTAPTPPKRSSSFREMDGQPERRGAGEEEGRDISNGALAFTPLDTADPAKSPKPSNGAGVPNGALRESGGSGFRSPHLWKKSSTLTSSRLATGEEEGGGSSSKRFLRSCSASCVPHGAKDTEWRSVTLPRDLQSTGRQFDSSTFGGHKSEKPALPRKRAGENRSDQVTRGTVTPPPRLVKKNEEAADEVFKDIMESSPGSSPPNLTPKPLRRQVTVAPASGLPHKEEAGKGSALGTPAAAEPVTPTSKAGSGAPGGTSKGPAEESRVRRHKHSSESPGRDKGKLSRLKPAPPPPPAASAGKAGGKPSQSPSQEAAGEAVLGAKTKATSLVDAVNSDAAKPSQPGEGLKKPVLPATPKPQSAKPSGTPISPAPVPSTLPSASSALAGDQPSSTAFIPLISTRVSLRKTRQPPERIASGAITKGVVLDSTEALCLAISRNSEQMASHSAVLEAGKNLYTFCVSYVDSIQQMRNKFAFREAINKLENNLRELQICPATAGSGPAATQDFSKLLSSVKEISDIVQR
Sequence of Mitogen-activated protein kinase 10 (Homo sapiens) (P53779 whole entry): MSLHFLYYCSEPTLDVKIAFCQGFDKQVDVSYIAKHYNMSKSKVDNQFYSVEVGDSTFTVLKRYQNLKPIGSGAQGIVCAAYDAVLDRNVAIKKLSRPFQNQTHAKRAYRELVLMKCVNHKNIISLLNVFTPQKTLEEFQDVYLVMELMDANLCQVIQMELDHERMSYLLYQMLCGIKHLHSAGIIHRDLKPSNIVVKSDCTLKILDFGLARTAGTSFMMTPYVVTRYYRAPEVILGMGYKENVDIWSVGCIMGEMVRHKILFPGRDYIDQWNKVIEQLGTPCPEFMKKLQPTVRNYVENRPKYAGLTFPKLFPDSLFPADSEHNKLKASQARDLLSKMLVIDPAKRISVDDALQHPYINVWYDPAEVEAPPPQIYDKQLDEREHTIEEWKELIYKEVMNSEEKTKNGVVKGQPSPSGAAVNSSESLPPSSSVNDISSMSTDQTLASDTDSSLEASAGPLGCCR
Sequence of RAC-alpha serine/threonine-protein kinase (Homo sapiens) (P31749 whole entry): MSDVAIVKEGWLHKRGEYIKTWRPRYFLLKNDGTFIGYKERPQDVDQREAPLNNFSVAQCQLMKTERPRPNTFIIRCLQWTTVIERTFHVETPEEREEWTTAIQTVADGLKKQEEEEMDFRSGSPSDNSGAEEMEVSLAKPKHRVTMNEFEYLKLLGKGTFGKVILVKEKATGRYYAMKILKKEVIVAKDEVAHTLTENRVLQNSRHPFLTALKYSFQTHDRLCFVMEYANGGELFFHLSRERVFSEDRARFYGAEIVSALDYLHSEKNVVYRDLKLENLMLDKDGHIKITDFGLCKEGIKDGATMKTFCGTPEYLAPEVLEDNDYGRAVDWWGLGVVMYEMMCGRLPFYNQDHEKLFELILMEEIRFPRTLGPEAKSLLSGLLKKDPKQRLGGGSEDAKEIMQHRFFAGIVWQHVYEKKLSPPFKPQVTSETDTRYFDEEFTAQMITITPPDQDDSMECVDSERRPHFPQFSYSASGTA
Sequence of Vascular endothelial growth factor receptor 2 (Homo sapiens) (P35968 whole entry, the tested form may be a part): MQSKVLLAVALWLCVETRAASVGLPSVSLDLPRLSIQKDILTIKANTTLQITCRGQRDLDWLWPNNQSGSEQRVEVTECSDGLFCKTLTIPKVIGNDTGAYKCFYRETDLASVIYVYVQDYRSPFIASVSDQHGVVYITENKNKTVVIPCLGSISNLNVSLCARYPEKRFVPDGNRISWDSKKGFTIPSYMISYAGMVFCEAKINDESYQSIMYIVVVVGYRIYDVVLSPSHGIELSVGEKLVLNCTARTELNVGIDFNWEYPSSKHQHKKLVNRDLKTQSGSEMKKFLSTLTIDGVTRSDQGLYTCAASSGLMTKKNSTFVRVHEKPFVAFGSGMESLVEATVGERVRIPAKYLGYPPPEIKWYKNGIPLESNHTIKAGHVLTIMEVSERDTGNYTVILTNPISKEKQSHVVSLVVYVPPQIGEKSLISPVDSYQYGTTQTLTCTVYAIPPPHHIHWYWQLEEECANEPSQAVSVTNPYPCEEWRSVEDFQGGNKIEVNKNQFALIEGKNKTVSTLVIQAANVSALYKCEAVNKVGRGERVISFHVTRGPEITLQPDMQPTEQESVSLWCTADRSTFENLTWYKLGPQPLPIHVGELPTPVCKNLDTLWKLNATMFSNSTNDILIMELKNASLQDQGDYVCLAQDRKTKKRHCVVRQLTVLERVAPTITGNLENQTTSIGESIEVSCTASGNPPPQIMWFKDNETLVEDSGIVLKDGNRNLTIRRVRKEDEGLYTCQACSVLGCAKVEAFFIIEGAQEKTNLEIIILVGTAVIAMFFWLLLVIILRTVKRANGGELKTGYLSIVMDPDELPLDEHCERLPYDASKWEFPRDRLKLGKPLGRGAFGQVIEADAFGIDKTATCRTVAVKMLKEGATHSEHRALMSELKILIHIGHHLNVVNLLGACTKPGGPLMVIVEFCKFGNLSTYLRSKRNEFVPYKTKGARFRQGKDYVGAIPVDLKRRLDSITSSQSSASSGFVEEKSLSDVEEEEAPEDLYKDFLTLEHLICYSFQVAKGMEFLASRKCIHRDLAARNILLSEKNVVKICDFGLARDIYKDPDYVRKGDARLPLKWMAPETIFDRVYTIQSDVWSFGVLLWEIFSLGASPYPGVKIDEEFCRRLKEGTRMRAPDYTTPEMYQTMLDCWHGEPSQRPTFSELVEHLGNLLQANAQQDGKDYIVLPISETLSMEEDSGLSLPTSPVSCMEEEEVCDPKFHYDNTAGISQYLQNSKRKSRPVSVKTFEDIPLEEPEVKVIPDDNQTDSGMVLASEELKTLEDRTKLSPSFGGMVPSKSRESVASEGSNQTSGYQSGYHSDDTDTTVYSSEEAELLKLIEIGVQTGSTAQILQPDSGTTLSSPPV
Sequence of MAP kinase-interacting serine/threonine-protein kinase 1 (Homo sapiens) (Q9BUB5 whole entry, looked up): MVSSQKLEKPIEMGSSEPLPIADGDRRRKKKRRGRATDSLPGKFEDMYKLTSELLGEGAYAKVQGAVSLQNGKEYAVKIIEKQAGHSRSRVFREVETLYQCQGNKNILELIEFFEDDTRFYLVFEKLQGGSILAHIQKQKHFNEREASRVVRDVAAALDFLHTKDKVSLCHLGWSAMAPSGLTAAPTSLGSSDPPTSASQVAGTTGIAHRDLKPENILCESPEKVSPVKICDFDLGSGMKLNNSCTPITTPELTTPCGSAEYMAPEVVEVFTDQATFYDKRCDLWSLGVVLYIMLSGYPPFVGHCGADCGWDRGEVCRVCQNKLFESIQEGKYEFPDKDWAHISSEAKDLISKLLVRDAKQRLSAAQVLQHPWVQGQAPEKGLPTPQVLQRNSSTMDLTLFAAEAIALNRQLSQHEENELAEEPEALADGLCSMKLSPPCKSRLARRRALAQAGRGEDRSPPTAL
Sequence of Serine/threonine-protein kinase pim-2 (Homo sapiens) (Q9P1W9 whole entry, looked up): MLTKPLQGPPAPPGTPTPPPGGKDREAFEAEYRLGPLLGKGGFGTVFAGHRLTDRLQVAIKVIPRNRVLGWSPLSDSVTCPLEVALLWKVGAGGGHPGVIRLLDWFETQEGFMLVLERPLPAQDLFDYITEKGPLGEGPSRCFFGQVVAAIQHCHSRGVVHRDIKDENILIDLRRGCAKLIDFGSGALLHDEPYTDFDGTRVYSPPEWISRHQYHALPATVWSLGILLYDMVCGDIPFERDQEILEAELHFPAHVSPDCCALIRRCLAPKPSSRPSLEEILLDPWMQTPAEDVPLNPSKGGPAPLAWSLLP

For `CO[C@@H]1[C@H](N(C)C(=O)CCC(=O)NCCC(=O)NCCC(=O)NCCC(N)=O)C[C@H]2O[C@]1(C)n1c3ccccc3c3c4c(c5c6ccccc6n2c5c31)C(=O)NC4`, the Activity in [1] was determined as 53%; in [2] it was 100%; in assay [3] it was 2.2%; in assay [4] it was 7.4%.

Regarding `CO[C@@H]1[C@H](N(C)C(=O)CCC(=O)NCCC(=O)NCCC(=O)NCCC(=O)NCCC(=O)NCCC(=O)NCCC(=O)NCCC(=O)N[C@H]2CSSC[C@@H](C(=O)NCC(N)=O)NC(=O)CNC(=O)[C@H](Cc3ccccc3)NC(=O)[C@H](C(C)C)NC(=O)[C@H](CCCNC(=N)N)NC(=O)[C@H](Cc3ccccc3)NC(=O)[C@H](C(C)C)NC2=O)C[C@H]2O[C@]1(C)n1c3ccccc3c3c4c(c5c6ccccc6n2c5c31)C(=O)NC4` ({Staurosporine-Suc-βAla-βAla-βAla-βAla-βAla-βAla-βAla}-CVFRVFGCG-NH2; disulfide 1-8), the Activity was determined as 73% in assay [5], 100% in assay [6], 100% in assay [7] and 16% in assay [8].

For `CO[C@@H]1[C@H](N(C)C(=O)CCC(=O)NCCC(=O)NCCC(=O)NCCC(=O)NCCC(=O)NCCC(=O)NCCC(=O)NCCC(=O)N[C@H]2CNC(=O)C[C@@H](C(N)=O)NC(=O)CNC(=O)[C@H](Cc3ccccc3)NC(=O)[C@H](C(C)C)NC(=O)[C@H](CCCNC(=N)N)NC(=O)[C@H](Cc3ccccc3)NC(=O)[C@H](C(C)C)NC2=O)C[C@H]2O[C@]1(C)n1c3ccccc3c3c4c(c5c6ccccc6n2c5c31)C(=O)NC4` ({Staurosporine-Suc-βAla-βAla-βAla-βAla-βAla-βAla-βAla}-[Dap]VFRVFGD-NH2; lactam 1-8), the Activity was determined as 100% in [9]; 23% in assay [10]; 97% in [11]; 5.7% in [12]; 100% in [13]; 85% in assay [14].
